Arrestin-AP2 inh: blocks beta-arrestin peptide binding to AP2 adaptin. FITC-arrestin peptide / GST-AP2 beads, flow cytometry; AP2 beta2 appendage carries R879A mutation. inhibition, % at 10 µM. hit rate 0.31% among 340,000. AID 504490;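 active = inhibition above a set limit, near 3 SD of compounds lacking own fluorescence, cut at about 54% in these data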;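 note: plate controls were DMSO wells for no effect and 5 µM unlabelled arrestin peptide for full effect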
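Assay system: GST-AP2 R879A bound to glutathione beads, E. coli-expressed; Medium: PBS with 0.05% Tween 20 and 0.1% BSA; Also added: fluorescein-tagged arrestin peptide at 50 nM final; Timing: 12 min plus 1 h, RT; Measured by: flow cytometry, FL1 (488/535 nm); Evaluation: percent drop in bead-associated FITC signal.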
NALP1 inh: inhibitors of NALP1 inflammasome in yeast; S. cerevisiae NALP1/ASC/caspase-1 growth, X-gal OD620, 72 h; inhibition, % at 10 µM; hit rate 0.61% among 280,000; in the data active = inhibition mostly above about 24%, no sharp cut-off; inactive = mostly below about 32%
ALR inh: human ALR oxidase inhibition via reduced H2O2; hit rate 3.8% among 290,000; AID 485317; purified ALR, DTT oxidation, H2O2 HRP-luminol luminescence; inhibition, % (no concentration beside the values); P55789;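 active = mean replicate inhibition above about 79%, with every replicate also reaching it, limit read from the data; inconclusive = only one of the two criteria met; inactive = mean below limit and not every replicate reaching it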
NALP3 yeast inh: NALP3 inhibition in yeast. Yeast reconstituted NLRP3/ASC/caspase-1, beta-gal luminescence, 24 h. inhibition, % at 10 µM. hit rate 0.39% among 330,000. AID 2825;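 active = inhibition of 50% or more; inactive = inhibition below 50%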;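 note: plate controls were induced DMSO wells for no effect and uninduced yeast grown without galactose for full effect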
PolyA inhibitor: blocks polyadenylation in yeast reporter cells. hit rate 0.02% among 300,000. AID 1875. activity score, % at 12 µM. S. cerevisiae SKY197-pL101 polyadenylation reporter, beta-gal luminescence; efflux-impaired pdr1/pdr3 knockout yeast; score 100 = 6 SD above DMSO;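 active = lowest replicate activity score at least 50, where 100 means six control SD above control mean; inconclusive = lowest score under 50 but half or more replicates reach 50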;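 note: yeast exposed to compound for 9 h at 30 °C; higher score means more reporter readthrough which indicates perturbed polyadenylation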
Pemphigus Ab inh: blocks pemphigus antibody binding to human desmoglein-3; hit rate 0.48% among 310,000; DSG3-coupled beads, scFv-anti-DSG3-GFP binding, flow cytometry; stronger effect = lower value; binding (percent of control), % at 10 µM; AID 588358;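 active = binding more than 3 SD below its plate's average and above zero; inconclusive = below that plate limit but binding exactly zero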
Target sequence (P32926 whole entry, looked up): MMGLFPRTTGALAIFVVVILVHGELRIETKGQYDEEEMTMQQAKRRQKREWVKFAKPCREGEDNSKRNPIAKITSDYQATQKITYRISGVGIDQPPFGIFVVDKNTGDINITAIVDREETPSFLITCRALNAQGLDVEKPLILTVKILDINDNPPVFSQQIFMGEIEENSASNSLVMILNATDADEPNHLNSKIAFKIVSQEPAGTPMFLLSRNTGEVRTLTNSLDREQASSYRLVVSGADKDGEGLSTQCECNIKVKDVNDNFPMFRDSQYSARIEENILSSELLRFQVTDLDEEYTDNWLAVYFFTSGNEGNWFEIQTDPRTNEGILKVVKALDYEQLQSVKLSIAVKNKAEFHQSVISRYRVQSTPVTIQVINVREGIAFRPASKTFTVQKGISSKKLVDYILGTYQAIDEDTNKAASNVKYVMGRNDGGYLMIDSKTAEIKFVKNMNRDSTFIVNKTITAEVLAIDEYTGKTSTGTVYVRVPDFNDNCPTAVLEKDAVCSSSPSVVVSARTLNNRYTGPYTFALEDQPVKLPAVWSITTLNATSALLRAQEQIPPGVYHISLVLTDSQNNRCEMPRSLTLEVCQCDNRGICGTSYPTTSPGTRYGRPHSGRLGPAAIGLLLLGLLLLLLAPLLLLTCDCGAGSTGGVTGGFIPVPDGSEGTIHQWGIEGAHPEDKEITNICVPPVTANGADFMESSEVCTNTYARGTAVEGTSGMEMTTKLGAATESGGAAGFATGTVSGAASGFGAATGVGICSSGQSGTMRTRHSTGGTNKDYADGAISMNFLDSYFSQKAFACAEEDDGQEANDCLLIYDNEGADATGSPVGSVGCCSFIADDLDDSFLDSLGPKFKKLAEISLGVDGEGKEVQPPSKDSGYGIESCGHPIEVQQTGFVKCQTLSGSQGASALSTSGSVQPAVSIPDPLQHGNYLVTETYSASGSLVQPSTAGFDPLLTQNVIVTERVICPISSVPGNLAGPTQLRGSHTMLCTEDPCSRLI
* = called active by the depositor; u = inconclusive; x = no result given. Compounds with a hit are over-represented: about 4.6% of the library has one in this group of screens.

SMILES | Arrestin-AP2 inh | NALP1 inh | ALR inh | NALP3 yeast inh | PolyA inhibitor | Pemphigus Ab inh
Cc1cc(NC(=O)CSCC(=O)N2CCN(c3ccccc3)CC2)no1 | -9 | x | 99* | 6 | x | 93
Cc1cccc(Nc2nc(-c3cccs3)cs2)n1 | 20 | 6 | 94* | 23 | -18 | 107
Cc1nc(NC(=O)c2cc3ccccc3o2)ccc1Br | -5 | 13 | -3 | 14 | -7 | 113
CC(=O)Nc1ccc(NS(=O)(=O)c2cn(C)c(=O)n(C)c2=O)cc1 | 2 | x | 7 | 0 | 22 | 104
CCOC(=O)c1nnc(-c2cccs2)nc1NC(C)C | 9 | 24* | x | 22 | 4 | x
COc1ccc(-c2cc(C(F)F)n3ncc(C(=O)n4ccnc4C)c3n2)cc1 | 2 | 7 | 99* | 8 | -3 | x
CSCCC(NS(=O)(=O)c1ccc(Cl)cc1)C(=O)N1CCN(c2ccccc2)CC1 (configuration not stated) | -8 | x | x | x | x | -2.0*
COc1cc(C(C(=O)NC2CCCC2)N(CCO)C(=O)Cn2nnc(-c3ccc(C)o3)n2)ccc1O (configuration not stated) | 21 | 3 | 18 | 11 | 8 | x
CC(=O)c1ccc(NC(=O)CSc2nnc(Cn3cnc4ccccc43)o2)cc1 | -6 | -12 | 97* | 7 | -2 | 102
COc1ccc(/C=N/Nc2ccc(C(=O)O)cc2)cc1Br | 8 | 7 | 99* | 14 | -8 | 104
O=C(CSc1nc2[nH]c(=O)cc(O)c2s1)Nc1nccs1 | -3 | x | 95* | 27 | x | x
CCOC(=O)CNC(=O)CSc1nnc(NC(=O)c2ccc(S(=O)(=O)N3CCOCC3)cc2)s1 | -9 | 6 | -7 | 13 | -1 | 111
O=C(N/N=C/c1ccc(F)c(F)c1)c1cccc(S(=O)(=O)N2CCCCC2)c1 | 34 | x | x | 8 | x | 93
COC(=O)c1ccccc1NC(=O)CSc1nc2ccsc2c(=O)n1CCCCC(=O)O | x | x | x | x | x | 92
CCCc1cc(=O)[nH]c2nnc(SCC(=O)Nc3cc(C)on3)n12 | -8 | x | x | 14 | 5 | 98
CC1CCCN(S(=O)(=O)c2ccc3oc(=O)ccc3c2)C1 (configuration not stated) | -15 | 12 | -8 | -7 | 3 | 106
CN(C(=O)CCN1C(=O)C(C)(C)Nc2ccccc21)c1ccccc1 | 7 | 4 | 55 | 15 | x | 98
CCOC(=O)C1CCN(C(=O)c2ccc(S(=O)(=O)Nc3ccccc3OC)cc2)CC1 | -7 | x | -1 | 18 | x | x
CCn1cc(SCC(N)=O)c2ccccc21 | -2 | x | 96* | 6 | -12 | 100
O=C(O)c1cccc(NC(=S)NC(NC(=O)c2ccccc2[N+](=O)[O-])C(Cl)(Cl)Cl)c1 (configuration not stated) | -12 | 25 | 3 | 10 | x | 108
CN(C)c1ccc(NS(=O)(=O)c2cc(Cl)ccc2Cl)cc1 | 24 | 44 | 99* | 27 | -15 | x
COCC(C)NC(=S)Nc1ccccc1[N+](=O)[O-] (configuration not stated) | -55 | -3 | x | 3 | 17 | 114
O=[N+]([O-])c1cc2c(cc1/C=N/n1c(-c3ccccc3)n[nH]c1=S)OCO2 | 16 | -29 | 87* | 7 | -12 | 97
Cc1ccc(N2NC(=O)/C(=C\c3cc4c(cc3[N+](=O)[O-])OCO4)C2=O)cc1C | 8 | 25 | 94* | x | 2 | 97
CC(=O)Nc1cccc(NC(=O)c2csc(C)c2)c1 | -6 | 1 | -6 | 14 | -3 | 101
SMILES | Arrestin-AP2 inh | NALP1 inh | ALR inh | NALP3 yeast inh | PolyA inhibitor | Pemphigus Ab inh
COC1OC2COC(c3ccccc3)OC2C2OC12 (configuration not stated) | 11 | x | x | x | x | 98
Cc1nn(C)c(C(=O)NNC(=O)NC2CCCCC2)c1Cl | 17 | 3 | x | 5 | 5 | 113
O=[N+]([O-])c1ccc(O)c(/C=N/Nc2nc3ccccc3[nH]2)c1 | 0 | 12 | 89* | 19 | -14 | 94
O=C(NNc1ccc([N+](=O)[O-])cc1)C1CC2CCCC(C1)C2=O (configuration not stated) | -3 | 22 | 86* | 8 | -6 | 99
CCC(C)NC(=O)c1ccc(CSCc2cccc(F)c2)o1 (configuration not stated) | 5 | 12 | 2 | -2 | 13 | 98
Oc1ccc(/C=N/Nc2cc(N3CCOCC3)nc(N3CCOCC3)n2)cc1O | -6 | 11 | 99* | 14 | -1 | 124
Cc1nc2nc(-c3ccccc3)cn2nc1C | 5 | x | -4 | 16 | -28 | 98
O=C1NC(Cc2ccc(O)cc2)c2nc3ccc(Cl)cc3c(=O)n2-c2ccc(Cl)cc21 (configuration not stated) | x | x | 1 | 13 | x | x
C[C@@H]1O[C@@H](O[C@@H]2C(=O)c3c(O)cc(O)cc3O[C@H]2c2ccc(O)c(O)c2)[C@H](O)[C@H](O)[C@H]1O | x | x | 99* | -4 | x | 98
Cc1ccc(SCC(=O)O/N=C(\N)c2ccc([N+](=O)[O-])cc2)cc1 | 4 | 17 | 98* | 17 | -4 | 103
COc1ccccc1NC(=O)CSc1nc2nccnc2c(=O)n1Cc1cccs1 | -18 | 12 | 96* | 7 | 9 | 104
CCN1C[C@@H]2[C@@H]3C(=O)N(C)C(=O)[C@@H]3[C@](C)(C1=O)N2C(=O)c1ccc(F)cc1 | 3 | x | x | x | x | 104
CN(C)S(=O)(=O)c1ccc(C(=O)Nc2nnc(-c3ccco3)o2)cc1 | 0 | -2 | -1 | -9 | 13 | 91
COc1ccc(N2CCN(C(c3cccs3)C(C)NC(=O)C(=O)N3CCCCC3)CC2)cc1 (configuration not stated) | -1 | 3 | 98* | -1 | -18 | u
Cn1ncc(Br)c1C(=O)N1CCCCCC1 | -6 | -5 | -1 | 2 | -18 | x
COc1ccccc1/C=C/C=N/NC(=O)c1cc(-c2ccco2)[nH]n1 | 9 | 1 | 98* | 18 | -6 | 91
O=C(CCCN1C(=O)NC2(CCCC2)C1=O)NCc1ccccc1 | 22 | x | 0 | 9 | x | 99
COc1ccccc1C(=O)Nc1cc(C)ccc1NC(=O)c1ccco1 | -6 | 11 | 6 | 25 | 16 | 109
COc1cc(/C=C/C(=O)OCC(=O)Nc2c(C)n(C)n(-c3ccccc3)c2=O)ccc1O | -6 | 9 | 99* | 9 | 12 | 101
CC1CCN(CCCNC(=O)c2ccc3c(Cl)c4c(nc3c2)CCCC4)CC1 | 15 | x | 90* | 15 | 2 | 102
c1ccc(Cn2c(NCc3ccco3)nc3ccccc32)cc1 | 7 | 34 | x | -3 | 9 | 106
Cc1ccc(CSC2=NCCN2C(=O)c2ccc([N+](=O)[O-])cc2)cc1 | 8 | 9 | -10 | -1 | 7 | 113
Oc1ccc(C23CCCC2C2(CCCC2)c2ccc(O)cc2O3)c(O)c1 (configuration not stated) | -5 | x | 90* | 21 | x | x
COc1ccccc1NCCC(=O)OCC(=O)Nc1ccccc1F | -20 | x | 99* | 16 | x | x
O=C(NC(Cc1ccc(O)cc1)C(=O)N=Nc1c(O)[nH]c2ccccc12)c1ccccc1 (configuration not stated) | 6 | x | x | x | x | 91
CN(C)C(CNC(=O)C1CCN(C(=O)/C=C/c2ccccc2)CC1)c1ccccc1 (configuration not stated) | 0 | 21 | -5 | 0 | 1 | 128

Compound activity from PubChem BioAssay.
